Source: PubChem BioAssay (Johns Hopkins Ion Channel Center)
KCNQ1 inh – human KCNQ1 channel inhibition. 310,000 compounds, 1.3% hits. B-score at 10 µM. P51787. AID 2642. CHO-K1 KCNQ1, FluxOR thallium flux fluorescence; stronger effect = higher value;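 active = compounds whose thallium flux B-score, printed positive for inhibition, exceeds three library SD while starting fluorescence stays within three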;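 also: channel opened by potassium depolarization with thallium stimulus after 20 min compound exposure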
hERG protect – compounds protecting human hERG from proarrhythmic drug block. activation (rescue from dofetilide block), less the hit threshold, % at 10 µM. 310,000 compounds, 0.51% hits. CHO-hERG, FluxOR thallium flux, dofetilide IC70 present;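 active = activation above the mean of controls blocked by dofetilide plus 5 SD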;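 also: thallium influx through hERG after potassium depolarization seen as dye fluorescence rise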
KCNK3 block – human KCNK3 channel inhibition, primary screen | O14649 | CHO-KCNK3 thallium flux, FluxOR fluorescence; stronger effect = lower value | B-score at 10 µM | 340,000 compounds, 0.84% hits | AID 602410;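 active = B-score under library mean minus 4 SD, starting fluorescence ratio at most library mean plus 5 SD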;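 also: more negative B-score means stronger inhibition of thallium flux through KCNK3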
KCNK9 inh – human KCNK9 channel inhibition; AID 488922; 310,000 compounds, 1.2% hits; B-score at 10 µM; HEK293 KCNK9, FluxOR thallium flux fluorescence; stronger effect = lower value; Q9NPC2;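 active = ratio B-score over 3 SD below the library mean, with starting fluorescence within 5 SD of its mean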;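 also: negative B-score means less thallium flux so channel inhibition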
KCNQ1 act – human KCNQ1 channel potentiation or activation. CHO-K1 KCNQ1, thallium flux FluxOR fluorescence; stronger effect = higher value. P51787. B-score at 10 µM. 310,000 compounds, 0.35% hits;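 active = fluorescence ratio B-score, a plate-corrected score, at least three library SD, with initial intensity B-score within 5 SD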
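System: Stable KCNQ1 CHO-K1 line | Incubation: 90 min dye loading and 20 min compound exposure, both at room temperature | Measure: Ratio B score | Medium: Assay buffer for compound exposure, DMSO matched across wells | Compound dosing: Single-concentration screen | Probe or stimulus: K+/Tl+ depolarizing stimulus | Measured by: Kinetic FluxOR fluorescence, 10 s baseline plus 110 s post-stimulus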
Kir21 inh – blocks the mouse Kir2.1 inward-rectifier potassium channel; P35561; HEK293-Kir2.1, FluxOR thallium flux fluorescence; stronger effect = lower value; B-score at 10 µM; 310,000 compounds, 0.85% hits; AID 1672;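 active = fluorescence ratio B-score at or below minus 3 SD of library scores, with starting-brightness B-score within 2 SD, cut at about -4.2 in these data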;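 also: channel flux triggered by added potassium and thallium sulfate stimulus; B-score of peak minus minimum fluorescence over baseline after thallium stimulus; more negative B-score means stronger Kir2.1 block with less thallium influx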
* = called active by the depositor; i = inactive; x = no result given. The list is not random: actives were taken first. Their share in the collection is about 3.7%.

SMILES	KCNQ1 inh	hERG protect	KCNK3 block	KCNK9 inh	KCNQ1 act	Kir21 inh
Fc1ccc(-c2csc(=S)[nH]2)cc1	i	48.3*	i	i	35*	0.82
COc1ccc(Br)cc1C(=O)NC(=S)Nc1c(C)n(C)n(-c2ccccc2)c1=O	i	4.8*	i	i	i	0.84
CC1=CC2=NC(=O)/C(=C\c3cccn3CCOc3cccc(C)c3)C(=N)N2O1	i	-14.5	i	-6.98*	i	0.13
OC(CNC1CCCCCC1)COc1cccc2ccccc12 (configuration not stated)	i	-11.8	i	i	i	-4.93*
COc1ccc(NC(=S)NC(=O)c2csnn2)cc1	i	15.8*	i	i	24*	-0.43
Cn1c(SCC(=O)Nc2cccnc2Cl)nc2ccccc21	x	x	i	x	x	x
Cc1ccc(Oc2ccccc2/C=C2\SC(=O)N(C)C2=O)cc1	6*	-14.4	i	i	i	-0.59
Cc1onc(-c2ccccc2)c1C(=O)NN1CCOCC1	x	x	i	x	x	x
C[C@@H]1NC(=O)N[C@@H]1CCCCCC(=O)O	i	-7.4	i	i	i	0.99
CC(C)CCNC(=O)C12CN(Cc3ccccc3)CC1C(c1ccc([N+](=O)[O-])cc1)=NO2 (configuration not stated)	i	-9.7	i	i	i	0.95
COc1cc2[nH]c(C(=O)N3CCc4ccccc43)cc2c(OC)c1OC	i	-8.8	i	i	i	0.17
Cc1cnc(=O)[nH]c1SCc1ccc([N+](=O)[O-])cc1	i	-7.9	i	-7.26*	i	1.84
CC(=O)O/N=C/c1c(C)c(C=O)n2ccccc12	i	-9.6	i	i	i	-1.18
O=C(c1ccco1)N1CCCN(Cc2nc(-c3ccc4c(c3)OCO4)no2)CC1	i	-14.4	i	i	i	0.61
O=C(NC(=S)Nc1ccccc1)c1csnn1	i	63.3*	i	i	116*	1.88
COc1ccccc1C(=O)NCC(=O)OC(C)C(=O)NC1CCCCC1C (configuration not stated)	x	x	i	x	x	x
CCOC(=O)/C(=N\Nc1ccccc1Cl)N1CCN(Cc2ccccc2)CC1	7*	-6.2	i	-8.05*	i	0.43
CC1(C)Oc2ccc3ccc(=O)oc3c2/C(=C/Nc2cccc(O)c2)C1=O	6*	-13.7	i	-6.73*	i	-2.31
CSc1ccccc1NC(=O)CN(C)C(=O)c1ccc(-n2cccn2)cc1	x	x	i	x	x	x
O=S(=O)(NCCc1ccccc1)c1ccc(Cl)nc1	i	-13.0	i	i	i	1.98
Cc1cc(C)c(Cc2c(C)nc3c(C(=O)NCc4ccco4)cnn3c2C)c(C)c1	i	-15.8	i	-7.29*	i	0.01
C#CCNC(=O)C1=C[C@H](c2ccc(Br)cc2)C[C@H](OCc2ccc(CO)cc2)O1	i	-9.8	i	i	i	-4.75*
COC(=O)CN(c1nc(C)c(Br)c(OC)n1)S(=O)(=O)c1ccccc1	i	-9.0	i	i	i	-5.45*
CC(C)OC(=O)C(C#N)c1nc2ccccc2nc1N1CCCC1 (configuration not stated)	i	-5.1	i	i	i	-0.48
CCOC(=O)C(C(=O)OCC)C(C(=O)OCC)N1CCOCC1 (configuration not stated)	i	-4.9	i	i	10*	0.57
O=C(c1sc2ccccc2c1Cl)N1CCN(c2ncccn2)CC1	i	-8.2	i	i	i	1.65
Cc1cc(N2CCN(C)CC2)nc(N2CCOCC2)n1	i	8.0*	i	i	i	-0.5
COc1cc(C=NO)nc(-c2ccccn2)c1	x	x	i	x	x	x
COc1ccccc1-c1c(C)oc2c(CN3CCN(C)CC3)c(O)ccc2c1=O	i	-11.1	i	i	i	0.79
Cc1cc(C)c(C)c(S(=O)(=O)N2CCN(C(=O)c3ccccn3)CC2)c1C	x	x	i	x	x	x
